Experimental data as given in ChEMBL document CHEMBL4316593 (Eur J Med Chem, 2019).
Activity calls are given as the source filed them. No cut-off for these calls is given here.

Experiments:
[1] = Inhibition of RTK/PI3K/AKT/mTOR signaling in human U87 cells assessed as down regulation of NAAA gene expression at cytotoxic IC50 measured after 48 hrs relative to control; assay type: cell-based; details: U-87MG ATCC
How it was run: (§1)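 Cells were exposed for 48hrs at 37°C in humidified 5% CO₂ to the compound at its previously determined IC₅₀, with Cisplatin at its IC₅₀ and an untreated negative control alongside. Each condition was run in triplicate. RNA was isolated from all samples by the same protocol. Genes were called differentially expressed by DESeq2 at q-value < 0.05 and fold change > 1.5.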

[2] = Inhibition of RTK/PI3K/AKT/mTOR signaling in human U87 cells assessed as down regulation of SOD2 gene expression at cytotoxic IC50 measured after 48 hrs relative to control; assay type: cell-based; details: U-87MG ATCC; how it was run: as §1
[3] = tested on: U-87 MG; experiment: Induction of DNA damage in human U87 cells assessed as change in TAOK3 gene expression at cytotoxic IC50 measured after 48 hrs […] relative to control; assay type: functional, U-87MG ATCC
How it was run: (§2)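 U87 cells grown in MEM with 10% FBS at 37°C, 5% CO2. Cells exposed to IC50 of test compound for 48 hrs, alongside untreated and cisplatin controls, each condition in triplicate. RNA isolated and profiled; differential expression called with DESeq2 (q-value < 0.05, fold change > 1.5), fold change versus untreated.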

[4] = tested on: U-87 MG; experiment: Cell cycle arrest in human U87 cells assessed as change in CREBBP gene expression at cytotoxic IC50 measured after 48 hrs […] relative to control; assay type: functional, U-87MG ATCC
How it was run: (§3)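 U87 expression profiling. Cells incubated 48hrs at 37°C, 5% CO₂ with the IC₅₀ concentration, alongside a cisplatin and an untreated control, in triplicate. RNA was isolated by one common protocol and profiled. DEGs were called with DESeq2 (q < 0.05, fold change > 1.5) and expressed as fold change versus untreated.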

[5] = Inhibition of RTK/PI3K/AKT/mTOR signaling in human U87 cells assessed as up regulation of RPS14 gene expression at cytotoxic IC50 measured after 48 hrs relative to control; assay type: cell-based; details: U-87MG ATCC
How it was run: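 U87 cells were exposed for 48 hrs at 37°C under 5% CO₂, with cisplatin and untreated controls, all in triplicate. RNA was isolated by the same protocol for every sample and expression profiled from mapped reads. Differential expression against untreated cells was called in DESeq2 (q-value < 0.05, fold change > 1.5).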

[6] = tested on: U-87 MG; experiment: Induction of DNA damage in human U87 cells assessed as change in MDM2 gene expression at cytotoxic IC50 measured after 48 hrs […] relative to control; assay type: functional, U-87MG ATCC; how it was run: as §3
[7] = Inhibition of RTK/PI3K/AKT/mTOR signaling in human U87 cells assessed as up regulation of single Ig and TIR domain containing gene expression at cytotoxic IC50 measured after 48 hrs relative to control; assay type: cell-based; details: U-87MG ATCC
[8] = Inhibition of RTK/PI3K/AKT/mTOR signaling in human U87 cells assessed as up regulation of WW domain containing transcription regulator 1 gene expression at cytotoxic IC50 measured after 48 hrs relative to control; assay type: cell-based; details: U-87MG ATCC
[9] = Inhibition of RTK/PI3K/AKT/mTOR signaling in human U87 cells assessed as up regulation of MRG domain binding protein gene expression at cytotoxic IC50 measured after 48 hrs relative to control; assay type: cell-based; details: U-87MG ATCC; how it was run: as §1
[10] = Inhibition of RTK/PI3K/AKT/mTOR signaling in human U87 cells assessed as up regulation of COX19, cytochrome c oxidase assembly factor gene expression at cytotoxic IC50 measured after 48 hrs relative to control; assay type: cell-based; details: U-87MG ATCC; how it was run: as §1
[11] = tested on: LN-229; experiment: Induction of oxidative stress in human LN229 cells assessed as increase in redox level at cytotoxic IC50 measured after 5 hrs by H2DCFDA dye based fluorescence assay relative to control; assay type: functional, cell-based
How it was run: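 Cells grown overnight, exposed to IC50 for 5 hrs at 37°C with negative, positive (H2O2) and blank controls, plus solvent baseline. Pelleted, loaded with 2 µM H2DCFDA for 30 min at 37°C, washed, resuspended in warm medium, 20 min at room temperature. Fluorescence read at ex 485/em 535 nm.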

[12] = tested on: U-87 MG; experiment: Cell cycle arrest in human U87 cells assessed as change in CDC6 gene expression at cytotoxic IC50 measured after 48 hrs […] relative to control; assay type: functional, U-87MG ATCC; how it was run: as §3
[13] = Inhibition of RTK/PI3K/AKT/mTOR signaling in human U87 cells assessed as down regulation of LAMA2 gene expression at cytotoxic IC50 measured after 48 hrs relative to control; assay type: cell-based; details: U-87MG ATCC; how it was run: as §2
[14] = tested on: LN-229; experiment: Induction of apoptosis in human LN229 cells assessed as apoptotic cells at cytotoxic IC50 measured after 48 hrs by Annexin V-FITC/propidium iodide staining based flow cytometry (reference value: 29.3%); assay type: functional
[15] = Inhibition of RTK/PI3K/AKT/mTOR signaling in human U87 cells assessed as up regulation of TOX2 gene expression at cytotoxic IC50 measured after 48 hrs relative to control; assay type: cell-based; details: U-87MG ATCC
[16] = tested on: U-87 MG; experiment: Cell cycle arrest in human U87 cells assessed as change in GADD45A gene expression at cytotoxic IC50 measured after 48 hrs […] relative to control; assay type: functional, U-87MG ATCC; how it was run: as §3
[17] = Inhibition of RTK/PI3K/AKT/mTOR signaling in human U87 cells assessed as up regulation of keratinocyte associated protein 3 gene expression at cytotoxic IC50 measured after 48 hrs relative to control; assay type: cell-based
[18] = tested on: U-87 MG; experiment: Induction of apoptosis in human U87 cells assessed as change in TUBA4A gene expression at cytotoxic IC50 measured after 48 hrs by […] relative to control; assay type: functional, U-87MG ATCC; how it was run: as §2
[19] = Inhibition of RTK/PI3K/AKT/mTOR signaling in human U87 cells assessed as up regulation of melanoma inhibitory activity 2 gene expression at cytotoxic IC50 measured after 48 hrs relative to control; assay type: cell-based; details: U-87MG ATCC
[20] = Inhibition of RTK/PI3K/AKT/mTOR signaling in human U87 cells assessed as down regulation of NLRC5 gene expression at cytotoxic IC50 measured after 48 hrs relative to control; assay type: cell-based; details: U-87MG ATCC; how it was run: as §1
[21] = tested on: U-87 MG; experiment: Cell cycle arrest in human U87 cells assessed as change in YWHAG gene expression at cytotoxic IC50 measured after 48 hrs […] relative to control; assay type: functional, U-87MG ATCC; how it was run: as §3
[22] = tested on: U-87 MG; experiment: Cell cycle arrest in human U87 cells assessed as change in CDK2 gene expression at cytotoxic IC50 measured after 48 hrs […] relative to control; assay type: functional, U-87MG ATCC; how it was run: as §3
[23] = tested on: U-87 MG; experiment: Induction of apoptosis in human U87 cells assessed as change in CAPN1 gene expression at cytotoxic IC50 measured after 48 hrs […] relative to control; assay type: functional, U-87MG ATCC; how it was run: as §2
[24] = tested on: U-87 MG; experiment: Induction of DNA damage in human U87 cells assessed as change in E2F7 gene expression at cytotoxic IC50 measured after 48 hrs […] relative to control; assay type: functional, U-87MG ATCC; how it was run: as §3
[25] = Inhibition of RTK/PI3K/AKT/mTOR signaling in human U87 cells assessed as up regulation of TOMM22 gene expression at cytotoxic IC50 measured after 48 hrs relative to control; assay type: cell-based; details: U-87MG ATCC
[26] = Inhibition of RTK/PI3K/AKT/mTOR signaling in human U87 cells assessed as up regulation of ral guanine nucleotide dissociation stimulator gene expression at cytotoxic IC50 measured after 48 hrs relative to control; assay type: cell-based; details: U-87MG ATCC

In the case of `CC(=O)C(=NNc1ccccc1C#N)C(C)=O`, the log2FC [1] is reported as -1.57, the log2FC [2] is reported as -0.617 and the “fold change (FC)” value [3] is reported as -1.929. The “fold change (FC)” value [4] was -1.086, the log2FC [5] was 0.607 and the “fold change (FC)” value [6] was 1.471. It also gave a log2FC [7] of 0.676, a log2FC [8] of 0.981 and a log2FC [9] of 0.97. For the same compound, the log2FC [10] was 1.33, the Activity [11] was “inactive” and the “fold change (FC)” value [12] was 1.009. The log2FC [13] was -1.14, the Activity [14] was 57.3% and the log2FC [15] was 1.66. The “fold change (FC)” value [16] was -0.9679, the log2FC [17] was 1.03 and the log2FC [18] was 1.583. The log2FC [19] was 0.695, the log2FC [20] was -1.26 and the “fold change (FC)” value [21] was -0.7503. The “fold change (FC)” value [22] was 1.392, the log2FC [23] was 0.8843 and the “fold change (FC)” value [24] was 2.057. The log2FC [25] was 0.475 and the log2FC [26] was 0.685.
